Assay results from ChEMBL document CHEMBL3232761, “Novel metronidazole-chalcone conjugates with potential to counter drug resistance in Trichomonas vaginalis” (Eur J Med Chem, 2014).
In brackets after ≈: the same amount, converted by molar mass.

How the values were obtained:
[1] = test system: Trichomonas vaginalis; test: Ratio of MIC for metronidazole-resistant Trichomonas vaginalis ATCC 50143 to metronidazole-susceptible Trichomonas vaginalis clinical isolate; assay type: functional
In short: (§1)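 Both T. vaginalis strains were grown in TYM medium (pH 6.8) with 10% heat-inactivated FBS, 2% vitamin mixture, penicillin and streptomycin, under partial anaerobiosis at 37°C. Log-phase trophozoites (5 X 10³/well) taken 1 day after subculture were exposed to twofold dilutions from 100 down to 0.78 μg/ml (from DMSO stocks), with 0.05% DMSO vehicle controls, anaerobically at 37°C. Viability was scored daily by trypan blue counting. MIC was the lowest concentration leaving all trophozoites nonviable at 24 h.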

[2] = test system: Trichomonas vaginalis; test: Antitrichomonal activity against metronidazole-resistant Trichomonas vaginalis ATCC 50143 by trypan blue staining-based cell counting; assay type: functional
In short: (§2)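 Log-phase trophozoites (grown 1 day in TYM medium with 10% heat-inactivated FBS, pH 6.8, under partial anaerobiosis at 37°C) seeded at 5 X 10³/well. Compounds dissolved in DMSO and serially diluted in TYM from 100 to 0.78 μg/ml; vehicle wells had 0.05% DMSO. Plates incubated anaerobically at 37°C, with viability followed by trypan blue counting. MIC taken at 24 h as the lowest concentration leaving all trophozoites nonviable.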

[3] = test system: Trichomonas vaginalis; test: Antitrichomonal activity against metronidazole-susceptible Trichomonas vaginalis clinical isolate by trypan blue staining-based cell counting; assay type: functional; in short: as §2
[4] = test system: HeLa; test: Cytotoxicity against human HeLa cells after 24 hrs by MTT assay; assay type: cell-based
In short: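 HeLa cells were kept in DMEM with 10% FBS at 37°C under 5% CO₂, then seeded at 5 X 10⁴/well and grown 24 h. Medium was replaced with compound dilutions starting at 1.0 mg/ml, with 0.05% DMSO in control wells, and cells were exposed for 24 h. MTT was then added, formazan was dissolved in DMSO, and OD was read at 540 nm.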

[5] = test system: Trichomonas vaginalis; test: Ratio of metronidazole MIC to compound MIC for metronidazole-resistant Trichomonas vaginalis ATCC 50143 by trypan blue staining-based cell counting; assay type: functional; in short: as §1

SMILES | MIC [2] [µg/mL] | MIC [3] [µg/mL] | Ratio [1] | IC50 [4] [µg/mL] | Ratio [5]
Cc1ncc([N+](=O)[O-])n1CCOc1ccc(C(=O)/C=C/c2ccccc2)cc1 | 50 (≈ 132 µM) | 1.56 (≈ 4.13 µM) | 4 | – | –
Cc1ncc([N+](=O)[O-])n1CCOc1ccc(C(=O)/C=C/c2ccc(F)cc2)cc1 | 6.25 (≈ 15.8 µM) | 1.56 (≈ 3.95 µM) | 2 | – | –
Cc1ncc([N+](=O)[O-])n1CCOc1ccc(C(=O)/C=C/c2ccc(F)c(F)c2)cc1 | 6.25 (≈ 15.1 µM) | 1.56 (≈ 3.77 µM) | 2 | – | –
Cc1ncc([N+](=O)[O-])n1CCOc1ccc(C(=O)/C=C/c2cc(F)cc(F)c2)cc1 | 3.12 (≈ 7.56 µM) | 1.56 (≈ 3.77 µM) | 2 | > 1000 | 4
Cc1ncc([N+](=O)[O-])n1CCOc1ccc(C(=O)/C=C/c2cc(F)ccc2F)cc1 | 6.25 (≈ 15.1 µM) | 1.56 (≈ 3.77 µM) | 2 | – | –
Cc1ncc([N+](=O)[O-])n1CCOc1ccc(C(=O)/C=C/c2cccc(Cl)c2)cc1 | 3.12 (≈ 7.59 µM) | 1.56 (≈ 3.79 µM) | 2 | > 1000 | 4
Cc1ncc([N+](=O)[O-])n1CCOc1ccc(C(=O)/C=C/c2cccc(Br)c2)cc1 | 3.12 (≈ 6.85 µM) | 3.12 (≈ 6.85 µM) | – | – | 4
Cc1ncc([N+](=O)[O-])n1CCOc1ccc(C(=O)/C=C/c2ccccc2C(F)(F)F)cc1 | 25 (≈ 56.1 µM) | 6.25 (≈ 14 µM) | – | – | –
Cc1ncc([N+](=O)[O-])n1CCOc1ccc(C(=O)/C=C/c2ccc([N+](=O)[O-])cc2)cc1 | 6.25 (≈ 14.8 µM) | 1.56 (≈ 3.69 µM) | 2 | – | 2
COc1ccc(/C=C/C(=O)c2ccc(OCCn3c([N+](=O)[O-])cnc3C)cc2)cc1OC | 12.5 (≈ 28.6 µM) | 1.56 (≈ 3.57 µM) | 8 | – | –
COc1ccc(OC)c(/C=C/C(=O)c2ccc(OCCn3c([N+](=O)[O-])cnc3C)cc2)c1 | 12.5 (≈ 28.6 µM) | 12.5 (≈ 28.6 µM) | – | – | –
Cc1ncc([N+](=O)[O-])n1CCO [METRONIDAZOLE] | 12.5 (≈ 73 µM) | 1.56 (≈ 9.11 µM) | 8 | > 1000 | –

Second part, led by results:

MIC [2] [µg/mL] | MIC [3] [µg/mL] | SMILES | Ratio [1] | IC50 [4] [µg/mL] | Ratio [5]
100 (≈ 253 µM) | 25 (≈ 63.2 µM) | Cc1ncc([N+](=O)[O-])n1CCOc1ccc(C(=O)/C=C/c2cccc(F)c2)cc1 | – | – | –
12.5 (≈ 30.4 µM) | 3.12 (≈ 7.59 µM) | Cc1ncc([N+](=O)[O-])n1CCOc1ccc(C(=O)/C=C/c2ccccc2Cl)cc1 | – | – | –
6.25 (≈ 15.2 µM) | 6.25 (≈ 15.2 µM) | Cc1ncc([N+](=O)[O-])n1CCOc1ccc(C(=O)/C=C/c2ccc(Cl)cc2)cc1 | – | – | –
12.5 (≈ 28 µM) | 6.25 (≈ 14 µM) | Cc1ncc([N+](=O)[O-])n1CCOc1ccc(C(=O)/C=C/c2ccc(Cl)cc2Cl)cc1 | – | – | –
25 (≈ 56 µM) | 6.25 (≈ 14 µM) | Cc1ncc([N+](=O)[O-])n1CCOc1ccc(C(=O)/C=C/c2c(Cl)cccc2Cl)cc1 | – | – | –
6.25 (≈ 13.7 µM) | 3.12 (≈ 6.85 µM) | Cc1ncc([N+](=O)[O-])n1CCOc1ccc(C(=O)/C=C/c2ccccc2Br)cc1 | – | – | –
6.25 (≈ 13.7 µM) | 6.25 (≈ 13.7 µM) | Cc1ncc([N+](=O)[O-])n1CCOc1ccc(C(=O)/C=C/c2ccc(Br)cc2)cc1 | – | – | –
25 (≈ 56.1 µM) | 3.12 (≈ 7.02 µM) | Cc1ncc([N+](=O)[O-])n1CCOc1ccc(C(=O)/C=C/c2ccc(C(F)(F)F)cc2)cc1 | – | – | –
25 (≈ 61.4 µM) | 3.12 (≈ 7.67 µM) | COc1ccc(/C=C/C(=O)c2ccc(OCCn3c([N+](=O)[O-])cnc3C)cc2)cc1 | – | – | –
12.5 (≈ 30.8 µM) | 6.25 (≈ 15.4 µM) | Cc1ccc(/C=C/C(=O)c2ccc(OCCn3c([N+](=O)[O-])cnc3C)cc2)cc1C | – | – | –
25 (≈ 58.5 µM) | 6.25 (≈ 14.6 µM) | Cc1ncc([N+](=O)[O-])n1CCOc1ccc(C(=O)/C=C/c2cccc3ccccc23)cc1 | – | – | –
